Test results: paper PMC7357868 (ACS chemical biology, 2019)

How the values were obtained:
[1] = tested on: recombinant hpol κ; settings: cited from earlier work
[2] = tested on: hpol κ-proficient HAP-1 cells; assay: Clonogenic survival assay; assay type: cell-based, human; settings: 250 μM TMZ alone, 1 h, 10 days culture
[3] = tested on: hpol κ-deficient HAP-1 cells; assay: Clonogenic survival assay; assay type: cell-based, human; settings: 250 μM TMZ alone
[4] = tested on: hpol κ-proficient HAP-1 cells; assay: Alkaline comet assay; assay type: cell-based, human; settings: 100 μM TMZ alone, 1 h
How it was run: (§1)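 100 000 HAP-1 cells per well, test compound 0.5 μM alone or with alkylating agent (100 μM), 1 h; DMSO control. Cells embedded in low-melting agarose (200–300 per well), lysed 1 h, alkaline unwinding (200 mM NaOH, 1 mM EDTA) 20 min RT, electrophoresis 21 V, 30 min, 4 °C, SYBR Gold stain. Read-out is % DNA in tail per cell; ≥20 cells per replicate, three biological replicates, mean ±SD.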

[5] = tested on: hpol κ-deficient HAP-1 cells; assay: Alkaline comet assay; assay type: cell-based, human; settings: 100 μM TMZ alone, 1 h
How it was run: as §1

CC(C)c1ccc2c(c1)c(SC(C)(C)C)c(CC(C)(C)C(=O)O)n2Cc1ccc(Cl)cc1 [MK-886]
IC50 [1]: tens of micromolar

Cn1nnc2c(C(N)=O)ncn2c1=O [TMZ, temozolomide, reference compound]
colonies formed relative to untreated cells [2]: ~ 75%
colonies formed relative to untreated cells [3]: less than 50%
DNA damage (% DNA in tail) over untreated cells [4]: approximately sevenfold
DNA damage (% DNA in tail) over control [5]: significantly greater amount of DNA damage over control

CCOc1nc2cccc(C(=O)OC(C)OC(=O)OC3CCCCC3)c2n1Cc1ccc(-c2ccccc2-c2nn[nH]n2)cc1 (stereo not drawn) [candesartan, candesartan cilexetil]
IC50 [1]: tens of micromolar
